Assay results published in ChEMBL document CHEMBL4334452, “Monosaccharide Analogues of Anticancer Peptide R-Lycosin-I: Role of Monosaccharide Conjugation in Complexation and the Potential of Lung Cancer Targeting and Therapy” (J Med Chem, 2019).
Calls of active or inactive are those of the source. No cut-off for these calls is given here. *1 amine or outer side, *2 acyl side, *3 side chain or, on linkers, in order; H or OH if unused. Where a SMILES comes first, the peptide text is derived from it. The star is where a group is joined. NH(CH2)3O(βDGlc) = OC[C@H]1O[C@@H](OCCCN*)[C@H](O)[C@@H](O)[C@@H]1O; Glutaryl = O=C(CCCC(=O)[*:2])[*:1]

Columns and labels:
A549 [1] = assay: Induction of morphological changes in human A549 cells assessed as cell shrinkage at 15 uM measured after 24 hrs by scanning electron microscopic analysis; assay type: functional, cell-based
A549 [2] = assay: Antitumor activity against human A549 cells expressing luciferase gene xenografted in Balb/c nu/nu mouse assessed as reduction in tumor volume at 3 mg/kg administered intratumorally every 3 days for four times measured on day 12 by bioluminescent imaging analysis; assay type: functional, organism-based
In short: (§1)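 Male BALB/c nu/nu mice, 4-6 weeks old, with subcutaneous A549-luciferase xenografts. Treatment began when tumors reached 100-200 mm³, five per group. Peptide was injected intratumorally at 3 mg/kg in 100 µL every 3 days for 4 doses; 100 µL PBS was the control. Bioluminescent imaging on day 12, with tumor size and body weight monitored.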

A549 [3] = assay: Antitumor activity against human A549 cells expressing luciferase gene xenografted in Balb/c nu/nu mouse assessed as tumor growth inhibition at 3 mg/kg administered intratumorally every 3 days for four times measured on day 12 by bioluminescent imaging analysis; assay type: functional, organism-based; in short: as §1
[4] = Drug uptake in heart of Balb/c nu/nu mouse xenografted with human A549 cells expressing luciferase gene at 3 mg/kg administered intratumorally measured after 6 hrs by fluorescence assay; assay type: ADME, organism-based; settings: in vivo, other
[5] = Toxicity in Balb/c nu/nu mouse xenografted with human A549 cells expressing luciferase gene assessed as change in body weight at 3 mg/kg administered intratumorally every 3 days for four times measured on day 12; assay type: organism-based; settings: in vivo, other, 72 h
In short: (§2)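 Male BALB/c nu/nu mice, 4–6 weeks old, carrying subcutaneous A549-luciferase tumours (right back, cells in sterile PBS), dosed at a tumour size of 100–200 mm³; five per group, PBS controls. Two regimens: 9 mg/kg i.p. (200 µL) every other day ×7, ended day 14; or 3 mg/kg intratumoral (100 µL) every 3 days ×4, ended day 12. Body weight was monitored throughout.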

[6] = target: T1, Solute carrier family 2, facilitated glucose transporter member 1 (Homo sapiens) (UniProt P11166); assay: Binding affinity to GLUT1 in human A549 cells assessed as cytotoxicity by measuring increase in LDH release at 25 uM measured after 2 hrs; assay type: cell-based
T1 sequence (whole entry): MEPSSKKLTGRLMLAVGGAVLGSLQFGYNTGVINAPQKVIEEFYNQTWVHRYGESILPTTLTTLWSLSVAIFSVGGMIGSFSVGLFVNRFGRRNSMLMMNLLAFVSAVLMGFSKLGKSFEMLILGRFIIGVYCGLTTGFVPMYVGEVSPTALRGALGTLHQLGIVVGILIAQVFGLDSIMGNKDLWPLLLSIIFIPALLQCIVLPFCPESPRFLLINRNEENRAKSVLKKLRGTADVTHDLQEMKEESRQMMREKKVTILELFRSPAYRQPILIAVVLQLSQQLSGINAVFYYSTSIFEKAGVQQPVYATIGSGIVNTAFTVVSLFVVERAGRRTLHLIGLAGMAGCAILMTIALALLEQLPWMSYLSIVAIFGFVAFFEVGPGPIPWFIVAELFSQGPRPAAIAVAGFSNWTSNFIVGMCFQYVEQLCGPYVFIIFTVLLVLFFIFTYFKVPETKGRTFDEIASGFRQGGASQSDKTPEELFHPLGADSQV
In short: (§3)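 A549 cells at 2×10^3/well, allowed to adhere overnight, then exposed to peptide over a concentration series for 2 h. LDH release measured with a kit, absorbance at 490 nm. 1% Triton X-100 taken as 100% release; n=3.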

[7] = target: T1, Solute carrier family 2, facilitated glucose transporter member 1 (Homo sapiens); assay: Binding affinity to GLUT1 in human A549 cells harboring luciferase gene assessed as cytotoxicity by measuring reduction in cell viability after 24 hrs by CCK8 assay; assay type: cell-based
[8] = Drug uptake in spleen of Balb/c nu/nu mouse xenografted with human A549 cells expressing luciferase gene at 9 mg/kg, ip measured after 6 hrs by fluorescence assay; assay type: ADME, organism-based; settings: in vivo
[9] = target: T1, Solute carrier family 2, facilitated glucose transporter member 1 (Homo sapiens); assay: Binding affinity to GLUT1 in human A549 cells assessed as cytotoxicity by measuring LDH release at 12.5 uM measured after 2 hrs relative to control; assay type: cell-based; in short: as §3
A549 [10] = assay: Induction of morphological changes in 3D spheroids of human A549 cells assessed as reduction in spheroid volume at 30 uM treated every 2 days for 6 days measured every 3 days during compound dosing by microscopic analysis; assay type: functional, cell-based
In short: (§4)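 A549 3D spheroids, one per well, in 10% medium with peptide at 30 µM final. Dosed at day 0, then re-added at days 2 and 4, for 6 days total. Spheroids washed thrice, then imaged and sized at days 0, 3 and 6. Viability read by CCK-8.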

A549 [11] = assay: Induction of apoptosis in human A549 cells assessed as late apoptotic cells at 8 uM measured after 4 hrs by Annexin V-FITC/propidium iodide staining-based flow cytometry (reference value: 3.61%); assay type: functional
In short: (§5)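 A549 cells grown 24 h, trypsinized, then resuspended in medium with 8 µM peptide for 4 h at 37 °C. Cells washed with cold PBS, stained with Annexin V-FITC/PI, and analysed by flow cytometry.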

[12] = Drug uptake in heart of Balb/c nu/nu mouse xenografted with human A549 cells expressing luciferase gene at 9 mg/kg, ip measured after 6 hrs by fluorescence assay; assay type: ADME, organism-based; settings: in vivo
A549 [13] = assay: Induction of mitochondrial membrane potential loss in human A549 cells at 15 uM measured after 24 hrs by JC1 staining based fluorescence microscopic analysis; assay type: functional, cell-based
In short: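 A549 cells exposed to 15 µM peptide for 24 h, then stained with JC-1 kit. Monomer and aggregate emissions viewed by fluorescence microscopy; depolarization read as a rise in the green/red ratio, n=3.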

[14] = target: T1, Solute carrier family 2, facilitated glucose transporter member 1 (Homo sapiens); assay: Binding affinity to GLUT1 in human A549 cells assessed as cytotoxicity by measuring reduction in cell viability at 15 uM by trypan blue staining-based assay
In short: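 A549 cells stained with trypan blue after peptide treatment at 15 µM. Dead cells appear blue and live cells unstained; live cells were counted.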

[15] = Toxicity in Balb/c nu/nu mouse xenografted with human A549 cells expressing luciferase gene assessed as change in body weight at 9 mg/kg, ip administered every 2 days for seven times measured on day 14; assay type: organism-based; settings: in vivo, 48 h; in short: as §2
[16] = Drug uptake in liver of Balb/c nu/nu mouse xenografted with human A549 cells expressing luciferase gene at 9 mg/kg, ip measured after 6 hrs by fluorescence assay; assay type: ADME, organism-based; settings: in vivo
A549 [17] = assay: Induction of apoptosis in human A549 cells assessed as increase in caspase-3 activity at 15 uM measured after 24 hrs by Ac-DEVD-pNA substrate based assay relative to control; assay type: functional
In short: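 A549 cells treated 24 h with 15 µM peptide, or medium as control. Cells lysed, and supernatant incubated with Ac-DEVD-pNA (2 mM). Absorbance read at 405 nm; activity ratio expressed against blank control, n=3.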

[18] = Drug uptake in liver of Balb/c nu/nu mouse xenografted with human A549 cells expressing luciferase gene at 3 mg/kg administered intratumorally measured after 6 hrs by fluorescence assay; assay type: ADME, organism-based; settings: in vivo, other
A549 [19] = assay: Induction of apoptosis in human A549 cells assessed as early apoptotic cells at 8 uM measured after 4 hrs by Annexin V-FITC/propidium iodide staining-based flow cytometry (reference value: 0.39%); assay type: functional; in short: as §5
A549 [20] = assay: Induction of morphological changes in 3D spheroids of human A549 cells assessed as disruption of cell morphology at 30 uM treated every 2 days for 6 days measured every 3 days during compound dosing by microscopic analysis; assay type: functional, cell-based; in short: as §4

SMILES: CC[C@H](C)[C@H](NC(=O)[C@H](Cc1ccccc1)NC(=O)[C@H](CCCNC(=N)N)NC(=O)[C@H](C)NC(=O)[C@@H](NC(=O)[C@H](CO)NC(=O)[C@H](CCCNC(=N)N)NC(=O)[C@H](CCSC)NC(=O)[C@H](C)NC(=O)[C@H](CCCNC(=N)N)NC(=O)[C@H](Cc1ccccc1)NC(=O)[C@H](Cc1c[nH]c2ccccc12)NC(=O)CNC(=O)[C@H](CCCNC(=N)N)NC(=O)CCCC(=O)NCCCO[C@@H]1O[C@H](CO)[C@@H](O)[C@H](O)[C@H]1O)[C@@H](C)CC)C(=O)N[C@@H](C)C(=O)N[C@@H](CCCNC(=N)N)C(=O)N[C@@H](CCC(=O)O)C(=O)N[C@@H](CCCNC(=N)N)C(=O)N[C@@H](CC(C)C)C(=O)N[C@@H](CCCNC(=N)N)C(=O)N[C@@H](CCC(=O)O)C(=O)N[C@@H](Cc1cnc[nH]1)C(=O)N[C@@H](CC(C)C)C(=O)O ({NH(CH2)3O(βDGlc)-Glutaryl}-RGWFRAMRSIARFIARERLREHL-OH)
- Activity (A549 [1]): Active
- Activity (A549 [2]): Active
- TGI (A549 [3]): Active
- Drug uptake [4]: Active
- Activity [5]: Non-Toxic
- Activity [6]: Active
- Activity [7]: Active
- Drug uptake [8]: Active
- Activity [9]: > 30%
- Activity (A549 [10]): Active
- Activity (A549 [11]): 38.49%
- Drug uptake [12]: Active
- Activity (A549 [13]): Active
- Activity [14]: Active
- Activity [15]: Non-Toxic
- Drug uptake [16]: Active
- fold change (FC) (A549 [17]): 1.5
- Drug uptake [18]: Active
- Activity (A549 [19]): 1.1%
- Activity (A549 [20]): Active

SMILES: CC[C@H](C)[C@H](NC(=O)[C@H](Cc1ccccc1)NC(=O)[C@H](CCCNC(=N)N)NC(=O)[C@H](C)NC(=O)[C@@H](NC(=O)[C@H](CO)NC(=O)[C@H](CCCNC(=N)N)NC(=O)[C@H](CCSC)NC(=O)[C@H](C)NC(=O)[C@H](CCCNC(=N)N)NC(=O)[C@H](Cc1ccccc1)NC(=O)[C@H](Cc1c[nH]c2ccccc12)NC(=O)CNC(=O)[C@@H](N)CCCNC(=N)N)[C@@H](C)CC)C(=O)N[C@@H](C)C(=O)N[C@@H](CCCNC(=N)N)C(=O)N[C@@H](CCC(=O)O)C(=O)N[C@@H](CCCNC(=N)N)C(=O)N[C@@H](CC(C)C)C(=O)N[C@@H](CCCNC(=N)N)C(=O)N[C@@H](CCC(=O)O)C(=O)N[C@@H](Cc1cnc[nH]1)C(=O)N[C@@H](CC(C)C)C(=O)O (H-RGWFRAMRSIARFIARERLREHL-OH)
- Activity (A549 [1]): Active
- Activity (A549 [2]): Active
- TGI (A549 [3]): Active
- Drug uptake [4]: Active
- Activity [5]: Non-Toxic
- Activity [6]: Active
- Activity [7]: Active
- Drug uptake [8]: Active
- Activity [9]: > 30%
- Activity (A549 [10]): Active
- Activity (A549 [11]): 9.87%
- Drug uptake [12]: Active
- Activity (A549 [13]): Active
- Activity [14]: Active
- Activity [15]: Non-Toxic
- Drug uptake [16]: Active
- fold change (FC) (A549 [17]): 1.5
- Drug uptake [18]: Active
- Activity (A549 [19]): 0.63%
- Activity (A549 [20]): Active
